In ChEMBL document CHEMBL4152287, “Synthesis and characterization of novel classes of PDE10A inhibitors - 1H-1,3-benzodiazoles and imidazo[1,2-a]pyrimidines” (Eur J Med Chem, 2018):

Legend:
[1] = target: High affinity cGMP-specific 3',5'-cyclic phosphodiesterase 9A (Homo sapiens, UniProt O76083); test: Inhibition of Ca2+/calmodulin-induced recombinant human full length N-terminal GST-tagged PDE9A2 expressed in baculovirus infected Sf9 cells using cGMP as substrate pretreated for 10 mins followed by substrate addition and measured after 60 mins by kinase-Glo luminescence assay
Procedure, shortened: (§1)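 Selectivity screen run as a PDE-Glo enzymatic-activity luminescence assay, with IC50 values determined against each counter-screen PDE isoform.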

[2] = target: Dual specificity calcium/calmodulin-dependent 3',5'-cyclic nucleotide phosphodiesterase 1C (Homo sapiens, UniProt Q14123); test: Inhibition of Ca2+/calmodulin-induced full-length recombinant human N-terminal GST-tagged PDE1C expressed in baculovirus infected Sf9 insect cells using cAMP as substrate pretreated for 10 mins followed by substrate addition and measured after 30 mins by kinase-Glo luminescence assay; procedure, shortened: as §1
[3] = target: T1, cAMP and cAMP-inhibited cGMP 3',5'-cyclic phosphodiesterase 10A (Homo sapiens, UniProt Q9Y233); test: Inhibition of Ca2+/calmodulin-induced recombinant human full length N-terminal GST-tagged PDE10A1 expressed in baculovirus infected Sf9 cells using cAMP as substrate pretreated for 10 mins followed by substrate addition and measured after 40 mins by kinase-Glo luminescence assay
[4] = Intrinsic clearance in rat liver microsomes in presence of NADP/G6P/G6P dehydrogenase/MgCl2 by LC/MS analysis; assay type: ADME, microsome; conditions: read-out: CLH
Procedure, shortened: (§2)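 Phase-1 liver microsomal stability assay for the named species, with intrinsic clearance reported in µl x min^-1 x mg^-1.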

[5] = Intrinsic clearance in human liver microsomes in presence of NADP/G6P/G6P dehydrogenase/MgCl2 by LC/MS analysis; assay type: ADME, microsome; conditions: read-out: CLH; procedure, shortened: as §2
[6] = target: T1, cAMP and cAMP-inhibited cGMP 3',5'-cyclic phosphodiesterase 10A; test: Inhibition of PDE10 (unknown origin)
[7] = Intrinsic clearance in rat liver microsomes; assay type: ADME, microsome

T1 sequence (Q9Y233 whole entry): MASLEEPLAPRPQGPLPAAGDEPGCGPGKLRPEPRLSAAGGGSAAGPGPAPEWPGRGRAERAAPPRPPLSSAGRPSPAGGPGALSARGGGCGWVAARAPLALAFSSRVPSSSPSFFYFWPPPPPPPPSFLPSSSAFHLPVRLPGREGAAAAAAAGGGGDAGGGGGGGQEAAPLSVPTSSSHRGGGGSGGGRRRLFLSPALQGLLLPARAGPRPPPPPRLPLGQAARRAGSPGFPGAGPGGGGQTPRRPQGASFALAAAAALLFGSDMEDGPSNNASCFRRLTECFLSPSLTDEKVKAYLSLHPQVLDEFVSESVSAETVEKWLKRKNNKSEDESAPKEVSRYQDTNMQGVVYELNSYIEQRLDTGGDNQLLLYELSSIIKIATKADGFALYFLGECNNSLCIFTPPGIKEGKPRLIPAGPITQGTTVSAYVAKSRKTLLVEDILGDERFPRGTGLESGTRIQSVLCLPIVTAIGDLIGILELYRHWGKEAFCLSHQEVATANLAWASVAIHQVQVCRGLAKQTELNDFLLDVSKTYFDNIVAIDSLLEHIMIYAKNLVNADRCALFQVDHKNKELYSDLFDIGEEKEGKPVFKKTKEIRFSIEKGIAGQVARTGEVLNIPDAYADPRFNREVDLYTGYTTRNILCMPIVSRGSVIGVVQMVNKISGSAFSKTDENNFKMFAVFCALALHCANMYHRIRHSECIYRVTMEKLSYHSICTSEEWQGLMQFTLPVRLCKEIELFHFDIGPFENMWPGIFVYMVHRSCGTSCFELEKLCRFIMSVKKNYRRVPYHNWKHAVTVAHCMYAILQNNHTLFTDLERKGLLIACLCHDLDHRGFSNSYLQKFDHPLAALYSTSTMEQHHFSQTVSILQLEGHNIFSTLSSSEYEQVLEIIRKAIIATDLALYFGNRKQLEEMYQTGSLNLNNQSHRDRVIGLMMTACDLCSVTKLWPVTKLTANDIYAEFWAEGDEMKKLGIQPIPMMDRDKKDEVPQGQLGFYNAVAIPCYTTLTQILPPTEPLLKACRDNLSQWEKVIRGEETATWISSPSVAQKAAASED
Sequence of High affinity cGMP-specific 3',5'-cyclic phosphodiesterase 9A (O76083 whole entry, canonical isoform): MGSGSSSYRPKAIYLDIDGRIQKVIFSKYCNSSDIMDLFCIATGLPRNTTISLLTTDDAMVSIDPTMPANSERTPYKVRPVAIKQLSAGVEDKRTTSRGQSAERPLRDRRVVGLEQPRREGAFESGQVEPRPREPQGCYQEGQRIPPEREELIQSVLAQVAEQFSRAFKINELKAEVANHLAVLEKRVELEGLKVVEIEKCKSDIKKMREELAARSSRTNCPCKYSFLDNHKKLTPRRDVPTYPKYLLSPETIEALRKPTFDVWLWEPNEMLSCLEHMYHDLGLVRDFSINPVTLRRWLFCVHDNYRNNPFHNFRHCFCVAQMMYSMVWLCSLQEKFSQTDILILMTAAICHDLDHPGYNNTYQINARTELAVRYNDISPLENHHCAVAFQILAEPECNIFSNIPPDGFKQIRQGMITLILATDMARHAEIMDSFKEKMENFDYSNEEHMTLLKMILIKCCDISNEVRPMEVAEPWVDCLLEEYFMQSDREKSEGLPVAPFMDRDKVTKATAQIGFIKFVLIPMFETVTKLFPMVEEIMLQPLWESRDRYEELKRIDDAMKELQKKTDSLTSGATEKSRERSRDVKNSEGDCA
Sequence of Dual specificity calcium/calmodulin-dependent 3',5'-cyclic nucleotide phosphodiesterase 1C (Q14123 whole entry): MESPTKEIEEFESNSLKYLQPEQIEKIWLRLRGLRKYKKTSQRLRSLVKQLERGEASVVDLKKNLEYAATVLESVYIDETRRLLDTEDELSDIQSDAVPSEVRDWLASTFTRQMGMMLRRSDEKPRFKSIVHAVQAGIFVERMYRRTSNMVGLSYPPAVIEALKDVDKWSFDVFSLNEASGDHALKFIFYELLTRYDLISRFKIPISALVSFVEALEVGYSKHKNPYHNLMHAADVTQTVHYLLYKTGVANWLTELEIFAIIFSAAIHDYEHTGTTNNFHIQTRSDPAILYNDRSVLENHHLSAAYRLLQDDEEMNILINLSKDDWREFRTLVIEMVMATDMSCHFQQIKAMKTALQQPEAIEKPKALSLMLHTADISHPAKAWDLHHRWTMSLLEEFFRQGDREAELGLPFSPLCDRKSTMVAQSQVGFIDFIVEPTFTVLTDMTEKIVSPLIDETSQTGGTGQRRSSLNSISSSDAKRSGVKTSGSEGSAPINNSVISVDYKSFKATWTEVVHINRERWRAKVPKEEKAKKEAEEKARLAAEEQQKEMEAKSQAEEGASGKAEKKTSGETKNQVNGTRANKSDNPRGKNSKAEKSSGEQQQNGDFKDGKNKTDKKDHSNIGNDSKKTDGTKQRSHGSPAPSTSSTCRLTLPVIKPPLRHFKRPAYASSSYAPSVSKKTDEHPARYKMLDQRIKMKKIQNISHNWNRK

Structure (SMILES)	IC50 [1]	IC50 [2]	IC50 ([3]; read-out: IC50)	other results
Cc1ncc(C)n2nc(-c3ccc4nc(-c5cccnc5)[nH]c4c3)nc12	> 10000 nM	> 10000 nM	166 nM	–
Cc1cc(C)n2nc(-c3ccc4cc(-c5ccccc5)nn4c3)nc2n1	–	–	770 nM	–
Cc1ncc(C)n2nc(-c3ccc4nc(-c5ccccc5C(F)(F)F)[nH]c4c3)nc12	–	–	> 1000 nM	–
Cc1ncc(C)n2nc(-c3ccc4nc(-c5ccccc5C#N)[nH]c4c3)nc12	–	–	382 nM	–
Cc1ccccc1-c1nc2ccc(-c3nc4c(C)ncc(C)n4n3)cc2[nH]1	–	–	242 nM	–
Cc1ncc(C)n2nc(-c3ccc4nc(-c5cnc6ccccc6n5)[nH]c4c3)nc12	–	–	> 1000 nM	–
Cc1cc(C)n2nc(-c3ccc4nc(-c5ccccc5)[nH]c4c3)nc2n1	> 10000 nM	> 10000 nM	–	–
Cc1nc(-c2ccn3nc(-c4ccccc4)nc3c2)nc2ccccc12	–	–	884 nM	–
COc1ccccc1-c1nc2ccc(-c3nc4c(C)ncc(C)n4n3)cc2[nH]1	> 10000 nM	> 10000 nM	–	–
Cc1ncc(C)n2nc(-c3ccc4nc(-c5ccc(F)cc5)[nH]c4c3)nc12	> 10000 nM	> 10000 nM	–	–
Cc1ncc(C)n2nc(-c3ccc4nc(Cc5ccccc5)[nH]c4c3)nc12	–	–	> 1000 nM	–
Cc1cc(C)n2nc(-c3ccn4nc(-c5ccccc5)nc4c3)nc2n1	–	–	381 nM	–
Cc1ncc(C)n2nc(-c3ccc4[nH]c(-c5ccccc5)nc4c3)nc12	> 10000 nM	> 10000 nM	–	microsomal CLint [4]: 27.4 µL/min/mg; microsomal CLint [5]: 34.4 µL/min/mg
Cc1cc(C)n2nc(-c3ccc4nc(-c5ccccc5)n(C)c4c3)nc2n1	–	–	–	IC50 ([3]; sf9): Not Active
Cc1ncc(C)n2nc(-c3ccc4nc(-c5ccco5)[nH]c4c3)nc12	> 10000 nM	> 10000 nM	67 nM	microsomal CLint [4]: 26.3 µL/min/mg
Cc1nc(-c2ccn3cc(-c4ccccc4)nc3n2)nc2ccccc12	–	–	163 nM	–
Cc1cc(C)n2c(Br)c(CSc3nc4ccccc4[nH]3)nc2n1	–	–	–	IC50 [6]: 210 nM; CLH [7]: 3.6 µL/min/mg
Cc1ncc(C)n2nc(-c3ccc4nc(-c5cccc(Br)c5)[nH]c4c3)nc12	> 10000 nM	> 10000 nM	146 nM	–
Cc1cc(C)n2nc(-c3ccn4nc(-c5ncccn5)nc4c3)nc2n1	–	–	> 5000 nM	–
Cc1nc(-c2ccc3nc(-c4ccccc4)[nH]c3c2)nc2ccccc12	–	–	315 nM	microsomal CLint [4]: > 450 µL/min/mg
Cc1ncc(C)n2nc(-c3ccc4nc(-c5ccc(Cl)s5)[nH]c4c3)nc12	> 10000 nM	> 10000 nM	161 nM	–
Cc1ncc(C)n2nc(-c3ccc4nc(-c5ccccc5OC(F)(F)F)[nH]c4c3)nc12	–	–	280 nM	–
Cc1cc(C)n2nc(CCc3nc(-c4ccccc4)cn3C)nc2n1	–	–	–	IC50 [6]: 67 nM; CLH [7]: 13 µL/min/mg
Cc1ncc(C)n2nc(-c3ccc4[nH]c(-c5ccccc5F)nc4c3)nc12	> 10000 nM	> 10000 nM	–	–

Now from value to compound, other results behind:

IC50 [1]	IC50 [2]	IC50 ([3]; read-out: IC50)	Structure (SMILES)	other results
–	–	> 1000 nM	Cc1ncc(C)n2nc(-c3ccc4nc(-c5cnccn5)[nH]c4c3)nc12	–
–	–	581 nM	Cc1ncc(C)n2nc(-c3ccc4cc(-c5ccccc5)nn4c3)nc12	–
> 10000 nM	> 10000 nM	198 nM	Cc1cnc(-c2nc3ccc(-c4nc5c(C)ncc(C)n5n4)cc3[nH]2)s1	–
> 10000 nM	> 10000 nM	28 nM	Cc1ncc(C)n2nc(-c3ccc4nc(-c5cccs5)[nH]c4c3)nc12	–
–	–	> 280 nM	COc1ccnc(-c2nc3ccc(-c4nc5c(C)ncc(C)n5n4)cc3[nH]2)c1	–
> 10000 nM	> 10000 nM	–	Cc1ncc(C)n2nc(-c3ccc4[nH]c(-c5ccccn5)nc4c3)nc12	microsomal CLint [4]: 11.1 µL/min/mg
> 10000 nM	> 10000 nM	76 nM	Cc1ncc(C)n2nc(-c3ccn4cc(-c5ccc(F)cc5)nc4n3)nc12	microsomal CLint [4]: 3.1 µL/min/mg
> 10000 nM	> 10000 nM	135 nM	Cc1ncc(C)n2nc(-c3ccn4cc(-c5nccs5)nc4n3)nc12	–
–	–	280 nM	Cc1cc(C)n2nc(-c3ccn4cc(-c5ccccn5)nc4n3)nc2n1	–
–	–	268 nM	Cc1ncc(C)n2nc(-c3ccn4nc(-c5ccccc5)nc4c3)nc12	–
–	–	> 300 nM	Cc1ncc(C)n2nc(-c3ccc4[nH]c(-c5cocn5)nc4c3)nc12	–
–	–	> 280 nM	COc1ccc(OC)c(-c2cn3ccc(-c4nc5c(C)ncc(C)n5n4)nc3n2)c1	–
> 10000 nM	> 10000 nM	69 nM	Cc1ncc(C)n2nc(-c3ccc4nc(-c5ncccc5F)[nH]c4c3)nc12	microsomal CLint [4]: 1.8 µL/min/mg
> 10000 nM	> 10000 nM	117 nM	Cc1csc(-c2nc3ccc(-c4nc5c(C)ncc(C)n5n4)cc3[nH]2)n1	–
> 10000 nM	> 10000 nM	135 nM	Cc1ncc(C)n2nc(-c3ccc4nc(-c5cncs5)[nH]c4c3)nc12	–
–	–	458 nM	Cc1cc(C)n2nc(-c3ccn4cc(-c5nccs5)nc4n3)nc2n1	–
–	–	280 nM	Cc1ncc(C)n2nc(-c3ccc4nc(-c5nccn5C)[nH]c4c3)nc12	–
> 10000 nM	> 10000 nM	40 nM	COc1cccnc1-c1nc2ccc(-c3nc4c(C)ncc(C)n4n3)cc2[nH]1	microsomal CLint [4]: 5.4 µL/min/mg; microsomal CLint [5]: 0.7 µL/min/mg
–	–	> 1000 nM	Cc1ncc(C)n2nc(-c3ccn4cc(-c5ccc(Br)cc5)nc4n3)nc12	microsomal CLint [4]: 15 µL/min/mg
> 10000 nM	> 10000 nM	115 nM	Cc1ncc(C)n2nc(-c3ccn4cc(-c5ccccn5)nc4n3)nc12	–
> 10000 nM	> 10000 nM	145 nM	Cc1ncc(C)n2nc(-c3ccn4cc(-c5ccccc5Br)nc4n3)nc12	microsomal CLint [4]: 1.8 µL/min/mg
> 10000 nM	> 10000 nM	107 nM	Cc1ncc(C)n2nc(-c3ccn4cc(-c5cccc(Cl)c5)nc4n3)nc12	microsomal CLint [4]: 18.9 µL/min/mg
–	–	268 nM	Cc1ncc(C)n2nc(-c3ccc4nc(-c5cscn5)[nH]c4c3)nc12	–
> 10000 nM	> 10000 nM	–	Cc1cc(C)n2nc(-c3ccn4cc(-c5ccccc5)nc4n3)nc2n1	–
> 10000 nM	> 10000 nM	52 nM	COc1ccccc1-c1cn2ccc(-c3nc4c(C)ncc(C)n4n3)nc2n1	microsomal CLint [4]: 9.1 µL/min/mg
–	–	> 1000 nM	Cc1ncc(C)n2nc(-c3ccn4cc(-c5ccc(F)cc5Cl)nc4n3)nc12	microsomal CLint [4]: 11.5 µL/min/mg
> 10000 nM	> 10000 nM	–	Cc1ncc(C)n2nc(-c3ccc4nc(-c5nccs5)[nH]c4c3)nc12	–
